# According to ChEMBL document CHEMBL1141257, “Solanapyrone analogues from a Hawaiian fungicolous fungus” (J Nat Prod, 2007):
# Calls of active or inactive are those of the source. The calls are words filed in the database; no cut-off is given here.
# Columns and labels:
# Staphylococcus aureus [1] = assay: Antibacterial activity against Staphylococcus aureus ATCC 25923 at 50 ug/disk after 4 days; type: functional; details: for zone of inhibition at 50 µg/disc: ATCC 25923, 96 h, read-out: IZ
# Method in brief: (§1)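 Standard agar disk diffusion assay with 50 μg loaded per disk. Zones were read after 4 days as clear zones of inhibition in mm. For S. aureus, the zone of reduced growth was also measured in mm.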
# Candida albicans [2] = assay: Antifungal activity against Candida albicans ATCC 14053; type: functional; method in brief: as §1
# Escherichia coli = assay: […] activity against Escherichia coli ATCC 25922; type: functional, organism-based; method in brief: as §1
# Candida albicans [3] = assay: Antifungal activity against Candida albicans ATCC 14053 at 50 ug/disk; type: functional; details: read-out: IZ; method in brief: as §1
# Aspergillus flavus [4] = assay: Antifungal activity against Aspergillus flavus NRRL 6541 at 200 ug/disk after 4 days; type: functional; details: NRRL 6541, 96 h, read-out: IZ
# Method in brief: (§2)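 Disk diffusion assay with 200 μg applied per disk; the diameter of the growth-inhibition zone was read in mm, and persistence of the zone was followed over 4 days.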
# Fusarium verticillioides [5] = assay: Antifungal activity against Fusarium verticillioides NRRL 25457 at 200 ug/disk after 4 days; type: functional; details: NRRL 25457, 96 h, read-out: IZ; method in brief: as §2
# Aspergillus flavus [6] = assay: Antifungal activity against Aspergillus flavus NRRL 6541; type: functional, organism-based
# Method in brief: (§3)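 Disk diffusion assay against the fungus with 200 μg of compound per disk; zones of inhibition were read and followed over 4 days. A further evaluation reported MIC and IC50 values, with the antifungal standard run under the same protocols.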
# Fusarium verticillioides [7] = assay: Antifungal activity against Fusarium verticillioides NRRL 25457; type: functional, organism-based; method in brief: as §3
# Staphylococcus aureus [8] = assay: Antibacterial activity against Staphylococcus aureus ATCC 25923 assessed as zone of reduced growth at 50 ug/disk after 4 days; type: functional; details: ATCC 25923, 96 h, read-out: IZ; method in brief: as §1
compound,measurement,setting,value
COc1cc([C@@]2(C)[C@H]3[C@H](C=C[C@H]2C)CCC[C@@H]3C)oc(=O)c1CO,Activity,Staphylococcus aureus [1],inactive
same,Activity,Candida albicans [2],inactive
same,Activity,Escherichia coli,inactive
C[C@H]1CCC[C@@H]2C=C[C@H](C)[C@@](C)(C3=CC(=O)/C(=C/N)C(=O)O3)[C@H]12,Activity,Staphylococcus aureus [1],inactive
same,Activity,Candida albicans [2],inactive
same,Activity,Escherichia coli,inactive
CCCCC[C@@H](O)[C@H]1C(=O)O[C@H](C)[C@@H](O)/C=C/C=C/C=C/C=C/C=C(\C)[C@@H](O)C[C@H](O)C[C@H](O)C[C@H](O)C[C@H](O)C[C@H](O)C[C@@H]1O [FILIPIN],zone of inhibition at 50 µg/disc,Candida albicans [3],23 mm
COc1cc([C@@]2(C)[C@@H]3[C@@H](C)CCC[C@@H]3C=C[C@@H]2C)oc(=O)c1C=O [SOLANAPYRONE J],zone of inhibition at 200 µg/disc,Aspergillus flavus [4],30 mm
same,zone of inhibition at 200 µg/disc,Fusarium verticillioides [5],30 mm
same,MIC,"Aspergillus flavus [6]; Aspergillus flavus, NRRL 6541",20 mg/L
same,IC50,"Aspergillus flavus [6]; Aspergillus flavus, NRRL 6541, read-out: IC50",8.6 mg/L
same,MIC,"Fusarium verticillioides [7]; Fusarium verticillioides, NRRL 25457",24 mg/L
same,IC50,"Fusarium verticillioides [7]; Fusarium verticillioides, NRRL 25457, read-out: IC50",15 mg/L
same,zone of inhibition at 50 µg/disc,Staphylococcus aureus [8],21 mm
same,zone of inhibition at 50 µg/disc,Staphylococcus aureus [1],17 mm
same,inhibition zone (IZ),Candida albicans [2],19 mm
C[C@H]1CCC[C@@H]2C=C[C@H](C)[C@@](C)(C3=CC(=O)/C(=C\NCCO)C(=O)O3)[C@H]12 [SOLANAPYRONE K],zone of inhibition at 50 µg/disc,Staphylococcus aureus [1],9 mm
same,inhibition zone (IZ),Candida albicans [2],13 mm
NYSTATIN [listing 1 of 2 here],IC50,Aspergillus flavus [6],5 mg/L
same,IC50,Fusarium verticillioides [7],3 mg/L
NYSTATIN [listing 2 of 2 here],MIC,Aspergillus flavus [6],10 mg/L
same,MIC,Fusarium verticillioides [7],10 mg/L
